Compound activity deposited in PubChem by several laboratories.
This is a sample that favours compounds with a hit; in the whole collection about 0.99% have one here.
CASP6 VEID inh = caspase-6 (human) enzyme inhibition. 350,000 compounds, 0.53% hits. P55212. inhibition, % at 12.5 µM. AID 686996. purified caspase-6, Z-VEID-R110 cleavage fluorescence;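 active = mean inhibition across replicates at least about 35%, with every replicate also reaching that limit, limit read from the data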;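 note: 0% = median of neutral control wells and 100% = no fluorescence left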
NPR1 activator = GC-A (human) enzyme activation | activation, % at 10 µM | P16066 | HEK293 GC-A cells, cGMP TR-FRET, EC30 ANP; 0% at EC30 ANP, 100% saturating ANP | 370,000 compounds, 0.14% hits | AID 1671463; in the data active = activation above about 40%
CaV13 ICDI inh = Primary screen for inhibitors of IQ motif and Ca2+-dependent inactivation inhibitor domain binding in CACNA1D, Förster resonance energy transfer in living cells, … | 340,000 compounds, 0.098% hits | inhibition, % at 12.3 µM | AID 743397 | HEK cells, CFP/YFP FRET ICDI-IQ, plate reader, 10 min; percent FRET-ratio fall versus neutral wells;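 active = mean replicate inhibition of at least 30% and at least 1% of replicates passing that level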;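 note: 0% = median of the neutral control wells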
NSD2 HMT inh = inhibitors of human histone methyltransferase NSD2. 310,000 compounds, 0.54% hits. O96028. NSD2 peptide methylation, AlphaScreen, 120 min. inhibition, % at 12.5 µM; in the data active = inhibition above about 50%
FN deposition inh = fibronectin deposition inhibition | inhibition, % at 12.6 µM | 350,000 compounds, 0.086% hits | AH1F fibroblasts, Alexa488-fibronectin deposition fluorescence, overnight;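 active = mean inhibition across replicates of 30% or more, regardless of how many single replicates reach that level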;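 note: positive control wells lacked labelled fibronectin entirely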
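Assay system: AH1F fibroblasts / Quantity: 10000 cells per well / Medium: DMEM plus 2% serum, read in PBS / Reagent: labelled fibronectin 24 nM / Dosing: single dose, pinned / Times: 1 h cell attachment, overnight exposure to compound and label / Signal: fluorescence, ex 485 nm, em 525 nm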
NPR2 activator = GC-B (human) receptor activation | HEK293-GC-B cells, CNP EC30, cGMP TR-FRET; 0% at EC30 CNP, 100% saturating CNP | activation, % at 10 µM | 370,000 compounds, 0.11% hits;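 active = activation at 10 µM reaching about 35% in either raw or pattern-adjusted values, limit read from the data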
Target sequence (P20594 whole entry, looked up): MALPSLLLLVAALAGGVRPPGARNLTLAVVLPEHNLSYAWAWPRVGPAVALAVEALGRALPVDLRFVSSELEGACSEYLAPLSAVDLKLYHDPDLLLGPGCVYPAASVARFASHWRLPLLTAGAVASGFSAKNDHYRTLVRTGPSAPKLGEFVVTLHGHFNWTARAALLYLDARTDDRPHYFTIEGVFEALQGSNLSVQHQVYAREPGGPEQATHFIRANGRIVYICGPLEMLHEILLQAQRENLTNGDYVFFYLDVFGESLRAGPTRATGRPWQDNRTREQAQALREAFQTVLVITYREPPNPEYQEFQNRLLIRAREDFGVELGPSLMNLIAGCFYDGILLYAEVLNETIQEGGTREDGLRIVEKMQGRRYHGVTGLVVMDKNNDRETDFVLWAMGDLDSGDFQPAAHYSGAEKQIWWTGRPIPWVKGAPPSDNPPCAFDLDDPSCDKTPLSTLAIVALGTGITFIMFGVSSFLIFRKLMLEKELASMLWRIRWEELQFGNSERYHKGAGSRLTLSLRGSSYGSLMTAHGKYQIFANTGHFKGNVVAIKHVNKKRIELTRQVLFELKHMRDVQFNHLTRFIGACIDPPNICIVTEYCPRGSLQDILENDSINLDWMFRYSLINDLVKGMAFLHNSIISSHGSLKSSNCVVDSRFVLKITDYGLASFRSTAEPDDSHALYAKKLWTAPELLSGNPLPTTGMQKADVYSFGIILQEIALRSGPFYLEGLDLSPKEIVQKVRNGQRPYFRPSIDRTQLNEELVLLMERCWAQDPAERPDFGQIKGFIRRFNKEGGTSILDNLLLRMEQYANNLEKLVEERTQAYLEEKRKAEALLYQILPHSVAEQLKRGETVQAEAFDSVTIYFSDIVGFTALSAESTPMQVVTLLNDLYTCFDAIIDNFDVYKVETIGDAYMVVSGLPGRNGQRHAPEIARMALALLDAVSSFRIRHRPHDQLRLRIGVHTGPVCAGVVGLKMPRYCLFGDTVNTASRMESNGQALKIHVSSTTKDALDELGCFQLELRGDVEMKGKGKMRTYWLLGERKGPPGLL
Numbers without * were called inactive; nt = no result shown; + = active, no number.

SMILES	CASP6 VEID inh	NPR1 activator	CaV13 ICDI inh	NSD2 HMT inh	FN deposition inh	NPR2 activator
COc1cccc2c(SCC(=O)N/N=C/c3ccc(O)c(O)c3)cc(C)nc12	nt	-8.9	-5.1	132.0*	18.5	-4.9
CC(=O)c1c(C)[nH]c(C(=O)OCc2cccc(C)c2)c1C	-2.9	3.8	-3.8	2.5	-4.1	-0.8
O=C1C(=Cc2ccco2)CCCC1=Cc1ccco1	71.6*	-0.4	-6.2	22.1	nt	-2.4
CCOc1ccccc1NC(=O)c1cccc(NC(=O)c2cccnc2)c1	nt	nt	nt	-0.2	nt	nt
COc1ccc(-c2cnc3c(NC=O)cc(-c4cc(OC)c(OC)c(OC)c4)cn23)cc1OC	7.0	28.6	-9.0	5.8	10.8	38.7*
C=CCOc1ccc(/C=C2/C(=O)ON=C2C)cc1OC	0.8	41.0*	-9.2	13.1	1.8	22.9
CCOc1ccc(/C=C2/Sc3ccc(C(=O)N4CCOCC4)cc3N(C)C2=O)cc1OC	5.3	5.5	-2.5	15.5	11.4	1.2
Cn1c(SCC(=O)c2ccc(O)c(O)c2)nnc1-c1ccccc1	12.8	-0.4	-2.5	2.6	4.3	-1.8
COc1ccc(NC(=O)N(C)C[C@@H]2Oc3ccc(NS(=O)(=O)c4c(C)noc4C)cc3CC(=O)N([C@H](C)CO)C[C@@H]2C)cc1	0.8	nt	nt	nt	nt	nt
CCNC(=S)N1CCCCC1CO (stereo unspecified)	46.6*	-1.6	-0.6	-5.6	6.1	3.2
Cc1ccc(NC2=C(N3CCCCC3)C(=O)c3ccccc3C2=O)cc1	nt	0.5	nt	50.7*	nt	3.0
O=C(C[C@H]1CC[C@@H]2[C@H](COC[C@@H](O)CN2S(=O)(=O)c2ccc(Cl)cc2)O1)N[C@@H]1CCN(Cc2ccccc2)C1	-2.1	nt	nt	nt	-2.5	nt
CCOC(=O)c1c(-n2c(C)cc(C=O)c2C)sc2c1CCCC2	0.1	-11.2	-7.6	19.4	nt	-8.0
Cc1ccc(C2=N/C(=C\c3coc4ccccc4c3=O)C(=O)O2)cc1	44.1*	1.1	-9.2	9.3	2.1	-0.9
N#Cc1c([N+](=O)[O-])cc([N+](=O)[O-])cc1S(=O)(=O)Cc1ccccc1	6.1	-4.4	-6.7	nt	44.7*	-0.6
C[C@@H]1CCCCO[C@@H](CN(C)Cc2ccc3c(c2)OCO3)[C@H](C)CN([C@@H](C)CO)C(=O)c2cc(NS(=O)(=O)c3ccccc3)ccc2O1	1.9	nt	nt	nt	-3.6	nt
O=C(O)C(Cc1ccccc1)N1C(=O)/C(=C/C=C/c2ccco2)SC1=S (stereo unspecified)	91.2*	-23.2	-7.2	+	2.7	1.0
CCN1/C(=C/c2ccc3cc(C)ccc3[n+]2CC)Sc2cc(C)c(C)cc21	-34.7	-38.9	-5.8	160.7*	-2.7	-13.4
Cc1ccc(-n2c(=O)[nH]c3c(oc4ccccc43)c2=O)cc1	0.1	0.4	-3.2	-3.6	31.1*	0.3
C[C@H]1CN([C@@H](C)CO)C(=O)Cc2cc(NC(=O)CCCN(C)C)ccc2O[C@@H]1CN(C)C(=O)Nc1ccc2c(c1)OCO2	-9.0	nt	nt	nt	nt	nt
COc1ccccc1-c1cc(C(F)(F)F)nc(S(=O)(=O)CCCC(=O)N2CCCCC2C)n1 (stereo unspecified)	nt	77.7*	-3.1	9.8	16.1	8.7
C=C1C(=O)C23CCC4C(C)(C(=O)OC)CCCC4(C)C2CCC1(O)C3 (stereo unspecified)	3.9	3.3	-7.2	6.0	36.9*	24.8
C=CCNC(=S)N1CCC(C(=O)c2ccc(Cl)cc2)CC1	63.9*	9.7	-1.4	0.9	-4.2	8.0
NS(=O)(=O)c1ccc(N=Nc2c[nH]c(=O)c(O)c2)cc1	88.7*	-9.3	-23.5	43.6	4.4	-6.0
CO[C@@H]1CN(C)C(=O)c2cc(NS(=O)(=O)c3ccccc3C)ccc2OC[C@@H](C)N(S(=O)(=O)c2ccccc2)C[C@H]1C	-2.4	nt	nt	nt	17.0	nt
SMILES	CASP6 VEID inh	NPR1 activator	CaV13 ICDI inh	NSD2 HMT inh	FN deposition inh	NPR2 activator
COc1ccc(OC)c2c1C(=O)c1ccccc1C2=O	nt	-2.5	-13.7	-2.4	1.6	-4.4
CCCCCn1c(NC2CCCCC2)nc2c1c(=O)[nH]c(=O)n2C	-1.1	47.6*	-6.4	nt	10.1	17.0
O=C(C[C@@H]1C[C@H]2c3cc(NC(=O)Nc4ccccc4)ccc3O[C@H]2[C@@H](CO)O1)NCC(F)(F)F	0.6	nt	nt	nt	4.2	nt
CCN1/C(=C/c2ccc3cc(C)ccc3[n+]2CC)Sc2ccccc21	0.7	-20.8	-65.0	45.2	-58.4	-12.5
CC(=O)Oc1cc(C(=O)OCC(=O)NC23CC4CC(CC(C4)C2)C3)cc(OC(C)=O)c1OC(C)=O	41.3*	-6.2	-5.9	nt	-3.0	-7.4
Cc1ccc(C(=O)Nc2nccs2)cc1	0.0	-0.4	-7.2	-1.4	nt	-1.6
Cc1cc(C)nc(SCC(=O)c2ccc(O)c(O)c2)n1	29.7	-1.1	-7.2	nt	3.7	-2.2
CCCCC1(c2ccc(F)cc2)NC(=O)N(CC(=O)N2CCN(C(=O)c3ccco3)CC2)C1=O (stereo unspecified)	46.2*	0.5	nt	-3.1	nt	2.7
CC(C)NC(=O)N(C)C[C@@H]1Oc2cc(Br)ccc2S(=O)(=O)N([C@@H](C)CO)C[C@@H]1C	0.3	nt	nt	nt	-9.7	nt
CCOC(=O)C1CCCN(S(=O)(=O)c2nc3nc(C)cc(C)n3n2)C1 (stereo unspecified)	37.0*	2.2	nt	0.8	nt	5.6
CC(C)NC(=O)Nc1cccc2c1O[C@H](CN(C)Cc1ccc3c(c1)OCO3)[C@@H](C)CN([C@H](C)CO)C2=O	-1.8	nt	nt	nt	-7.7	nt
C[C@H]1CN([C@@H](C)CO)S(=O)(=O)c2ccc(C3=CCCC3)cc2O[C@H]1CN(C)C(=O)c1ccccn1	0.5	nt	nt	nt	nt	nt
CC(=O)c1ccc(S(=O)(=O)N2CCN(C(=O)c3ccc(-n4cncn4)c([N+](=O)[O-])c3)CC2)cc1	53.9*	-0.3	-4.3	1.4	1.7	-4.2
O=C(C[C@@H]1C[C@H]2c3cc(NC(=O)Nc4ccccc4F)ccc3O[C@H]2[C@@H](CO)O1)NCC1CC1	-5.5	nt	nt	nt	-4.4	nt
O=C(NC(CO)(CO)CO)c1coc(=O)c(Br)c1	nt	-3.2	-6.3	-1.4	nt	-0.6
Cn1c(SCC(=O)c2ccc(O)c(O)c2)nnc1-c1cccs1	40.4*	-4.5	-5.5	16.4	-1.9	-1.7
Fc1ccc(Oc2ncccn2)c(F)c1	-0.9	2.7	0.9	-2.3	4.5	4.1
Cc1ccc(Sc2ccc(S(=O)(=O)Nc3ccc(CC(=O)O)cc3)cc2)cc1C	41.1*	0.6	-6.2	7.2	6.8	-2.2
C[C@H](CO)N1C[C@H](C)[C@@H](CN(C)S(=O)(=O)c2ccccc2)OCc2ccccc2-c2ccccc2C1=O	0.9	nt	nt	nt	-13.3	nt
CCS(=O)(=O)C1=NN2C(=N)/C(=C\c3ccc(SCc4ccco4)o3)C(=O)N=C2S1	nt	-6.9	-4.4	95.4*	2.5	-3.6
CN(CC(=O)N1CCc2[nH]c3ccc(F)cc3c2C1)CC1OCCO1	nt	-0.5	-3.9	-3.2	8.1	1.5
